Test results taken from ChEMBL document CHEMBL1772995, “Targeting the c-Kit Promoter G-quadruplexes with 6-Substituted Indenoisoquinolines” (ACS Med Chem Lett, 2010).
pIC50: −log10 of the molar value. Counter-ions that a name gives are not always drawn. Activity calls are given as the source filed them. No cut-off for these calls is given here.

How the values were obtained:
[1] = system: HT-29; assay: cells; type: functional, cell-based; settings: Homo sapiens, HT-29, 96 h
[2] = system: Nucleic Acid; assay: Binding affinity to double stranded-DNA (50-FAM-TAT AGC TAT A-HEG-TAT AGC TAT A-TAMRA-30) assessed as concentration required to cause half maximal change in melting temperature by FRET-melting assay (reference value: 62.7 degC); type: nucleic-acid assay
Summary of the method: (§1)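 Dual FAM/TAMRA-labelled oligonucleotides diluted in 60 mM potassium cacodylate, pH 7.4, annealed at 400 nM (94 °C for 10 min, cooled to room temperature at 0.1 °C/min), then mixed 1:1 with ligand solution to 200 nM DNA final. Melting read with excitation at 483 nm and emission at 533 nm, in triplicate. ΔTm taken across a range of ligand concentrations, with the ligand level giving half-maximal ΔTm also derived.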

[3] = system: Nucleic Acid; assay: Binding affinity to human telomeric (5'-FAM-GGGTTAGGGTTAGGGTTAGGG-TAMRA-3') DNA assessed as change in melting temperature at 1 uM by FRET-melting assay (reference value: 59.4 degC); type: nucleic-acid assay
Summary of the method: as §1

[4] = system: Nucleic Acid; assay: Binding affinity to human c-KIT2 (5'-FAM-GGGCGGGCGCGAGGGAGGGG-TAMRA-3') DNA assessed as change in melting temperature at 1 uM by FRET-melting assay (reference value: 72.7 degC); type: nucleic-acid assay
Summary of the method: as §1

[5] = system: Nucleic Acid; assay: Binding affinity to human c-KIT2 (5'-FAM-GGGCGGGCGCGAGGGAGGGG-TAMRA-3') DNA assessed as concentration required to cause half maximal change in melting temperature by FRET-melting assay (reference value: 72.7 degC); type: nucleic-acid assay
Summary of the method: as §1

[6] = cells; type: functional, cell-based; settings: Homo sapiens, GIST882, 96 h
[7] = system: Nucleic Acid; assay: Binding affinity to human telomeric (5'-FAM-GGGTTAGGGTTAGGGTTAGGG-TAMRA-3') DNA assessed as concentration required to cause half maximal change in melting temperature by FRET-melting assay (reference value: 59.4 degC); type: nucleic-acid assay
Summary of the method: as §1

[8] = system: Nucleic Acid; assay: Binding affinity to human c-KIT1 (5'-FAM-GGGAGGGCGCTGGGAGGAGGG-TAMRA-3') DNA assessed as change in melting temperature at 1 uM by FRET-melting assay (reference value: 54.4 degC); type: nucleic-acid assay
Summary of the method: as §1

[9] = system: Nucleic Acid; assay: Binding affinity to double stranded-DNA (50-FAM-TAT AGC TAT A-HEG-TAT AGC TAT A-TAMRA-30) assessed as change in melting temperature at 1 uM by FRET-melting assay (reference value: 62.7 degC); type: nucleic-acid assay
Summary of the method: as §1

[10] = system: Nucleic Acid; assay: Binding affinity to human c-KIT1 (5'-FAM-GGGAGGGCGCTGGGAGGAGGG-TAMRA-3') DNA assessed as concentration required to cause half maximal change in melting temperature by FRET-melting assay (reference value: 54.4 degC); type: nucleic-acid assay
Summary of the method: as §1

[11] = Toxicity in human GIST882 cells expressing c-Kit at 20 uM after 24 hrs; type: cell-based; settings: gist882, 24 h
[12] = target: Mast/stem cell growth factor receptor Kit (Homo sapiens) (UniProt P10721); assay: Inhibition of c-Kit protein expression in human GIST882 cells at 20 uM after 24 hrs by immunoblotting; type: functional, cell-based
Summary of the method: (§2)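 GIST882 cells (1 × 10^6 per T25 flask) treated 24 h with 0.8, 4 or 20 μM ligand, or DMSO control. Lysed in RIPA buffer with protease and phosphatase inhibitors; 10–20 μg protein run on 8–16% SDS-PAGE, transferred to nitrocellulose and probed with anti-KIT. β-actin used as loading control; enhanced-luminescence detection.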

[13] = target: Mast/stem cell growth factor receptor Kit (Homo sapiens) (UniProt P10721); assay: Inhibition of c-Kit mRNA expression in human GIST882 cells after 24 hrs by […] RT-PCR analysis; type: functional, cell-based
Summary of the method: (§3)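 GIST882 cells grown in RPMI 1640 with 10% FBS. 1 × 10^6 cells seeded in T25 flasks and treated 24 h with 0.8, 4 or 20 μM ligand, or DMSO control. Total RNA extracted; cDNA made from 1 μg RNA with oligo dT (55 °C, 1 h). qPCR annealing at 64 °C, single amplicon checked by melt curve. KIT mRNA normalised to β-actin or YWHAZ and given as % of control. Two independent experiments, each in triplicate.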

[14] = target: Mast/stem cell growth factor receptor Kit (Homo sapiens) (UniProt P10721); assay: Inhibition of c-Kit mRNA expression in human GIST882 cells at 20 uM after 24 hrs by […] RT-PCR analysis relative to control; type: functional, cell-based
Summary of the method: as §3

[15] = target: Mast/stem cell growth factor receptor Kit (Homo sapiens) (UniProt P10721); assay: Inhibition of c-Kit mRNA expression in human GIST882 cells at 4 uM after 24 hrs by […] RT-PCR analysis relative to control; type: functional, cell-based
Summary of the method: as §3

[16] = target: Mast/stem cell growth factor receptor Kit (Homo sapiens) (UniProt P10721); assay: Inhibition of c-Kit protein expression in human GIST882 cells after 24 hrs by immunoblotting; type: functional, cell-based
Summary of the method: as §2

Sequence of Mast/stem cell growth factor receptor Kit (Homo sapiens) (P10721 whole entry): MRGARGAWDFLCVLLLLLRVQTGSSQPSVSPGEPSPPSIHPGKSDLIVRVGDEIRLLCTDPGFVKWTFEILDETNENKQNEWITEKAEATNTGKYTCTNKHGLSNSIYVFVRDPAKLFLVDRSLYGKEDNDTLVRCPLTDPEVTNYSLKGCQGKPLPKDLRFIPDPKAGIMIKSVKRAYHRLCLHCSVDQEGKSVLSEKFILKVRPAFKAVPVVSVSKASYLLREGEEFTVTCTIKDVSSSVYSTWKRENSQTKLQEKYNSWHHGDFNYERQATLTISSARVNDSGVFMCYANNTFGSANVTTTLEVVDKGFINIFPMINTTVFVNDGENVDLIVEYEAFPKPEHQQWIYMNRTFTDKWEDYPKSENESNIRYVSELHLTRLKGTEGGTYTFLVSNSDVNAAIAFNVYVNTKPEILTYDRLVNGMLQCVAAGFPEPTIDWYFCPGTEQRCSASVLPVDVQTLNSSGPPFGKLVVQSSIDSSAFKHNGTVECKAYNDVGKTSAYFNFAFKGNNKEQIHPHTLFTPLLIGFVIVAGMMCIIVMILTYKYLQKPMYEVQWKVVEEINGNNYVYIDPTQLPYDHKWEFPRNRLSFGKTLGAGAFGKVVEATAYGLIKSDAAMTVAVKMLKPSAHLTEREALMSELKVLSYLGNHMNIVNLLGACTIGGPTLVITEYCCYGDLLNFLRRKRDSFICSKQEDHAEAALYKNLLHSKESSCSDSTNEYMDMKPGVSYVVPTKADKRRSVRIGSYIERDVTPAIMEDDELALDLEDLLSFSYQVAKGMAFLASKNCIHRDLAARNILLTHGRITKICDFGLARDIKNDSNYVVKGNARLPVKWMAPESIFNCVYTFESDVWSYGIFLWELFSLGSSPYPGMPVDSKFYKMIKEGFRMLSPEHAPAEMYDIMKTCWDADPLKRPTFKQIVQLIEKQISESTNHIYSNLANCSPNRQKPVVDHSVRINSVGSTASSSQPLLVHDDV

pIC50 [1] | Activity [2] [µM] | deltaTm [3] [K] | deltaTm [4] [K] | Activity [5] [µM] | pIC50 [6] | Activity [7] [µM] | deltaTm [8] [K] | deltaTm [9] [K] | Activity [10] [µM] | inhibition [12] | inhibition [13] | inhibition [14] [%] | inhibition [15] [%] | inhibition [16] | SMILES | Activity [11]
6.40 | 9 | 14.4 | 14.4 | 0.72 | 5.30 | 1.63 | 23.7 | 4 | 0.93 | – | – | – | – | – | O=C1c2ccccc2-c2c1c1ccccc1c(=O)n2CCCN1CCCC1 | –
6.15 | > 10 | 17.6 | 12.2 | 0.84 | 4.86 | 0.98 | 25.9 | 1.7 | 0.59 | – | – | – | – | – | CN1CCN(CCCn2c3c(c4ccccc4c2=O)C(=O)c2ccccc2-3)CC1 | –

The next lines start with the compound.

SMILES | pIC50 [1] | Activity [2] [µM] | deltaTm [3] [K] | deltaTm [4] [K] | Activity [5] [µM] | pIC50 [6] | Activity [7] [µM] | deltaTm [8] [K] | deltaTm [9] [K] | Activity [10] [µM] | inhibition [12] | inhibition [13] | inhibition [14] [%] | inhibition [15] [%] | inhibition [16] | Activity [11]
O=C1c2ccccc2-c2c1c1ccccc1c(=O)n2CCCN1CCOCC1 | < 4.30 | > 10 | 4.8 | 3.9 | 4.4 | < 4.30 | > 10 | 8.7 | 0.6 | 8.9 | – | – | – | – | – | –
O=C1c2ccccc2-c2c1c1ccccc1c(=O)n2CCCn1ccnc1 | 5.66 | > 10 | 6.3 | 13.2 | 0.62 | 4.64 | > 10 | 11.7 | 0 | > 10 | – | – | – | – | – | –
CN(C)CCCn1c2c(c3ccccc3c1=O)C(=O)c1ccccc1-2.Cl | 6.52 | > 10 | 13 | 13 | 0.69 | 5.39 | 1.6 | 20.1 | 3.9 | 0.95 | Active | Dose-dependent effect | 89 | 67 | Dose-dependent effect | Toxic
Cc1ccc(NC(=O)c2ccc(CN3CCN(C)CC3)cc2)cc1Nc1nccc(-c2cccnc2)n1 [IMATINIB MESYLATE] | – | – | – | – | – | 5.77 | – | – | – | – | – | – | – | – | – | –
